MLLE-PAM2 inh: inhibitors of microRNA-mediated deadenylation, human PABP1 MLLE binding | P11940 | GST-MLLE / FITC-PAM2 fluorescence polarization | inhibition, % at 20 µM | hit rate 0.36% among 360,000 | AID 588489; in the data active means inhibition above about 35%, passing the limit was not always enough;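 further: plate controls were DMSO wells with GST-MLLE for no effect and wells lacking GST-MLLE protein for full effect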
eIF4H inh: inhibitors of RNA binding by human eIF4H | hit rate 0.94% among 290,000 | inhibition, % at 35 µM | eIF4H fluorescence polarization binding assay;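 further: calls also rest on retests at 20 µM and on dose response follow-up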
MT1-MMP act inh: blocks activation of human MT1-MMP; HT1080 RFP-PRO-GFP cells, GFP/RFP ratio fluorescence, overnight; percent of plate control window, DMSO zero; hit rate 0.061% among 360,000; P50281; AID 651647; GFP/RFP ratio change, % at 20 µM;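 active means GFP/RFP ratio change of at least 30% with cell ATP level not reduced by more than half and red fluorescence within 50% of control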
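Read-out: GFP/RFP fluorescence ratio; Test system: RFP-PRO-GFP reporter HT1080 cells; Compound dosing: single-point 20 µM compound, 1% DMSO; Times: overnight compound exposure at 37 °C.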
SKN-1 inh: C. elegans SKN-1 inhibition. C. elegans VP596 Pgst-4::GFP/RFP ratio, acrylamide-induced, 24 h. inhibition, % at 21.8 µM. hit rate 0.49% among 360,000;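 active means interference check ratio from 0.5 to 1.5 plus GFP to RFP signal ratio inhibition reaching or exceeding a fixed threshold, cut at about 30% in these data, passing the limit was not always enough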
PABP polyA inh: PABP-poly(A) binding inhibition; P11940; PABP-poly(A) RNA binding, fluorescence polarization; inhibition, % at 35 µM; hit rate 1% among 290,000; AID 2014;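 further: calls also rest on retests at 20 µM and on dose response follow-up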
Active calls of the source: *. An excerpt weighted towards active compounds, which were near 1.7% of everything screened. Unless noted, how the calls were made is not given here.

Screening COc1ccc(Cc2nnc3sc(SCC(=O)Nc4ccccc4)nn3c2=O)cc1OC returned MLLE-PAM2 inh 15.3, MT1-MMP act inh 0.5 and SKN-1 inh 8.3.
`CN(N=O)c1ccc(CC2CCc3ccccc32)cc1` (stereo not given) gave MLLE-PAM2 inh 6.8, MT1-MMP act inh 3.1 and SKN-1 inh 43.6*.
COc1ccc(C(=O)N2CCc3ccc(NC(=O)c4ccccn4)cc3C2)cc1F was read as MLLE-PAM2 inh 4.3, eIF4H inh 5.2, MT1-MMP act inh -4.0, SKN-1 inh 13.1 and PABP polyA inh -0.4.
CCc1cc(C(=O)c2ccc(OC)cc2)c(N)s1 was read as MLLE-PAM2 inh 28.2, eIF4H inh -3.1, MT1-MMP act inh 3.4, SKN-1 inh 19.6 and PABP polyA inh 9.1.
Screening Cc1ccc(S(=O)(=O)N(CC(=O)Nc2ccccc2C(=O)O)c2ccc(Cl)cc2)cc1 returned MLLE-PAM2 inh 13.2, eIF4H inh 6.8, MT1-MMP act inh 0.0, SKN-1 inh 1.0 and PABP polyA inh -1.2.
CN(C)C1=C(Cl)C(=O)N(c2ccc(Cl)c(Cl)c2)C1=O was read as MLLE-PAM2 inh 60.4, eIF4H inh 99.3, MT1-MMP act inh 4.3, SKN-1 inh 6.6 and PABP polyA inh 5.8*.
For O=C(/C=C/c1ccco1)Nc1ccccc1C(=O)Nc1cccc(C(=O)O)c1 the results were MLLE-PAM2 inh 3.7, eIF4H inh inconclusive, MT1-MMP act inh -2.7, SKN-1 inh 9.2 and PABP polyA inh 36.0*.
Screening Cc1c(CCC(=O)O)c(=O)oc2c(C)c3occ(-c4ccc(Br)cc4)c3cc12 returned MLLE-PAM2 inh -14.5, eIF4H inh 72.1*, MT1-MMP act inh 14.5, SKN-1 inh -10.8 and PABP polyA inh 80.0*.
Screening Cc1ccccc1N=Cc1cc2c(cc1[N+](=O)[O-])OCO2 returned MLLE-PAM2 inh 15.1, eIF4H inh 96.0, MT1-MMP act inh 4.7, SKN-1 inh 5.2 and PABP polyA inh 3.0*.
Screening CCc1ccccc1N(CC(=O)NC(C)(C)CC)C(=O)CCC(=O)Nc1nccs1 returned MLLE-PAM2 inh -1.2, eIF4H inh -12.2, MT1-MMP act inh 0.2, SKN-1 inh 14.0 and PABP polyA inh 3.6.
`CCCCOc1ccc(C(=O)OC2CC(C)N(C)CC2C)cc1` (stereo not given) gave MLLE-PAM2 inh -4.4, eIF4H inh -3.6, MT1-MMP act inh 0.4, SKN-1 inh 41.9* and PABP polyA inh 6.4.
`COc1ccc(Cn2nnnc2CN(Cc2cc3ccc(C)cc3[nH]c2=O)C2CCCC2)cc1` gave MLLE-PAM2 inh -10.8, eIF4H inh -13.6, MT1-MMP act inh -3.4, SKN-1 inh 5.0 and PABP polyA inh 0.6.
CC(C(=O)NC1CCCC1)n1c(-c2ccncc2)nc2ccccc21 (stereo not given) was read as MT1-MMP act inh 6.6 and SKN-1 inh -4.8.
`CC(C)(C)c1ccc(OCc2ccc(C(=O)Nc3cccnc3)o2)cc1` gave MLLE-PAM2 inh 6.8, eIF4H inh 3.7, MT1-MMP act inh -1.2, SKN-1 inh -4.1 and PABP polyA inh -3.9.
For Cn1ncc(C#N)c1/N=C/N1CCCCC1 the results were MLLE-PAM2 inh -9.4, eIF4H inh -14.5, MT1-MMP act inh -4.6, SKN-1 inh 12.2 and PABP polyA inh 0.9.
O=C(c1ccco1)[C@@H]1[C@@H]2C(=O)N(c3ccc(F)cc3)C(=O)[C@@H]2C2c3ccccc3C=CN21 (stereo not given in full) was read as eIF4H inh 70.0 and PABP polyA inh 44.2*.
For Cc1ccc(-c2nc(N)s[n+]2-c2ccccc2)cc1 the results were MLLE-PAM2 inh 40.2*, eIF4H inh 3.5, MT1-MMP act inh -2.7, SKN-1 inh 16.3 and PABP polyA inh 6.9.
Screening Cc1ccc(Cl)cc1NC(=O)c1cc(S(=O)(=O)N2CCOCC2)cn1C returned MLLE-PAM2 inh -19.7, eIF4H inh -0.1, MT1-MMP act inh 5.4, SKN-1 inh -17.4 and PABP polyA inh 1.5.
`COc1ccc(C(=O)Nc2ccc(N3CCN(C(C)=O)CC3)cc2)cc1[N+](=O)[O-]` gave eIF4H inh active and PABP polyA inh 62.2*.
N#C/C(=C\c1ccc(-c2ccccc2C(=O)O)o1)c1nc2ccccc2[nH]1 was read as MLLE-PAM2 inh -125.7, eIF4H inh 79.3, MT1-MMP act inh -130.7, SKN-1 inh 5.5 and PABP polyA inh 49.4*.
`Cc1cc(C(=O)NNS(=O)(=O)c2cc(C(=O)O)ccc2Cl)c(C)n1-c1ccccc1` gave MLLE-PAM2 inh 0.7, MT1-MMP act inh -4.5 and SKN-1 inh 9.4.
